Assay results reported in publication PMC6392825 (ChemistryOpen, 2019).
Values after ≈ are worked out from the molar mass of the structure shown.

Legend:
HT‐29 [1] = test: Cell growth inhibition, protein content; format: cell-based; details: Homo sapiens, HT-29, 72 h, read-out: IC50 SRB
How it was run: (§1)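 Cell lines from ATCC, grown in DMEM+glutamax with 1% NEAA, 1% P/S and 10% FBS at 37 °C, 10% CO2. Seeded at 20000 cells/well for 24 h, then exposed to test compound (25 mM DMSO stock) for three days. Fixed with cold TCA for 1 h at 4 °C, stained 30 min with 0.4% SRB in 1% acetic acid, dissolved in 10 mM Tris, A490. Triplicate; IC50 given as mean ± SD combined with MTT data (n ≥ 3).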

HT‐29 [2] = test: Intracellular ROS assay; format: cell-based; details: for change of intracellular ROS in words: HT‐29, vs untreated control, 10 and 1 μM; for activity at 1 µM / activity at 10 µM: Homo sapiens, HT-29, read-out: Intracellular ROS, percentage compared to the untreated control cells (ROS/SRB)
How it was run: (§2)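 Cells seeded at 20000/well and grown 24 h at 37 °C, 10% CO2, then treated with test compound at 10 and 1 μM in serum-free medium. NAC and doxorubicin served as controls. After a PBS wash, cells were loaded with 20 μM DCFH-DA for 30 min, washed, and held 1 h in phenol red-free DMEM. Fluorescence read at ex 485/em 535 nm and normalized to SRB in the same well. Reported as % of untreated control, n ≥ 3, two-tailed t-test with unequal variances.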

HepG2 [3] = test: Cell growth inhibition, protein content; format: cell-based; details: Homo sapiens, HepG2, 72 h, read-out: IC50 SRB
How it was run: as §1

HepG2 [4] = test: Cytotoxicity, mitochondrial activity; format: cell-based; details: Homo sapiens, HepG2, 72 h, read-out: IC50 MTT
How it was run: (§3)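 Seeded at 20000 cells/well in DMEM and grown 24 h at 37 °C, 10% CO2. Medium was then replaced with serum-free medium holding test compound (25 mM DMSO stock) at various concentrations for 72 h, in triplicate; doxorubicin was the positive control. MTT (5 mg/mL stock in PBS) added for 2 h, formazan dissolved in DMSO, A570. IC50 derived from % surviving cells, reported as mean ± SD combined with SRB data.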

Caco‐2 [5] = test: Intracellular ROS assay; format: cell-based; details: for change of intracellular ROS in words: Caco‐2, vs untreated control, 10 and 1 μM; for activity at 1 µM / activity at 10 µM: Homo sapiens, Caco-2, read-out: Intracellular ROS, percentage compared to the untreated control cells (ROS/SRB)
How it was run: as §2

HepG2 [6] = test: Intracellular ROS assay; format: cell-based; details: for change of intracellular ROS in words: HepG2, vs untreated control, 10 and 1 μM; for activity at 1 µM / activity at 10 µM: Homo sapiens, HepG2, read-out: Intracellular ROS, percentage compared to the untreated control cells (ROS/SRB)
How it was run: as §2

CHO‐K1 = test: Intracellular ROS assay; format: cell-based, Chinese hamster; details: CHO‐K1, vs untreated control, 10 and 1 μM
How it was run: as §2

EA.hy926 [7] = test: Intracellular ROS assay; format: cell-based; details: for change of intracellular ROS in words: EA.hy926, vs untreated control, 10 and 1 μM; for activity at 1 µM / activity at 10 µM: Homo sapiens, EA.hy 926, read-out: Intracellular ROS, percentage compared to the untreated control cells (ROS/SRB)
How it was run: as §2

HT‐29 [8] = test: Cytotoxicity, mitochondrial activity; format: cell-based; details: Homo sapiens, HT-29, 72 h, read-out: IC50 MTT
How it was run: as §3

Caco‐2 [9] = test: Cell growth inhibition, protein content; format: cell-based; details: Homo sapiens, Caco-2, 72 h, read-out: IC50 SRB
How it was run: as §1

EA.hy926 [10] = test: Cell growth inhibition, protein content; format: cell-based; details: Homo sapiens, EA.hy 926, 72 h, read-out: IC50 SRB
How it was run: as §1

Caco‐2 [11] = test: Cytotoxicity, mitochondrial activity; format: cell-based; details: Homo sapiens, Caco-2, 72 h, read-out: IC50 MTT
How it was run: as §3

EA.hy926 [12] = test: Cytotoxicity, mitochondrial activity; format: cell-based; details: Homo sapiens, EA.hy 926, 72 h, read-out: IC50 MTT
How it was run: as §3

[13] = Water solubility, shake flask method, 0.1 M phosphate buffer pH 6.8; format: physicochemical; details: 37 °C, pH 6.8, aqueous buffer, thermodynamic from solid
[14] = Chemical antioxidant capacity, FRAP assay

| SMILES | IC50 (HT‐29 [1]) | activity at 1 µM (HT‐29 [2]) | activity at 10 µM (HT‐29 [2]) | IC50 (HepG2 [3]) | IC50 (HepG2 [4]) | activity at 1 µM (Caco‐2 [5]) | activity at 10 µM (Caco‐2 [5]) | activity at 1 µM (HepG2 [6]) | activity at 10 µM (HepG2 [6]) | activity at 1 µM (EA.hy926 [7]) | activity at 10 µM (EA.hy926 [7]) | IC50 (HT‐29 [8]) | IC50 (Caco‐2 [9]) | IC50 (EA.hy926 [10]) | IC50 (Caco‐2 [11]) | IC50 (EA.hy926 [12]) | solubility at 90 min [13] | solubility at 24 h [13] | FRAP (Trolox equivalent per μM) [14] | FRAP (curcumin equivalent per μM) [14] | further results |
| --- | --- | --- | --- | --- | --- | --- | --- | --- | --- | --- | --- | --- | --- | --- | --- | --- | --- | --- | --- | --- | --- |
| COc1cccc2c1C(=O)c1c(O)c3c(c(O)c1C2=O)C[C@@](O)(C(=O)CO)C[C@@H]3O[C@H]1C[C@H](N)[C@H](O)[C@H](C)O1 [Dox, doxorubicin, reference compound] | 2.7 ± 0.1 µM | 116 ± 1.7% | 126 ± 1.8% | 1.3 ± 0.3 µM | 1.8 ± 0.1 µM | 121 ± 9.4% | 112 ± 3.9% | 100 ± 4.1% | 119 ± 4.2% | 108 ± 6.2% | 125 ± 5.1% | 4.8 ± 0.1 µM | 9.2 ± 0.5 µM | 3.4 ± 0.4 µM | 13 ± 0.5 µM | 4.1 ± 0.1 µM | – | – | – | – | change of intracellular ROS in words (HT‐29 [2]): significant increase in ROS generation; change of intracellular ROS in words (Caco‐2 [5]): significant increase in ROS generation; change of intracellular ROS in words (HepG2 [6]): significant increase in ROS generation; change of intracellular ROS in words (CHO‐K1): significant increase in ROS generation; change of intracellular ROS in words (EA.hy926 [7]): significant increase in ROS generation |
| COc1cc(/C=C/C(=O)/C=C(O)/C=C/c2ccc[nH]2)ccc1O [3 f, (1E,4Z,6E)‐5‐Hydroxy‐1‐(4‐hydroxy‐3‐methoxyphenyl)‐7‐(1H‐pyrrol‐2‐yl)hepta‐1,4,6‐trien‐3‐one] | 36.1 ± 2.3 µM | 117 ± 10.5% | 109 ± 2.6% | 7.1 ± 0.2 µM | 31.7 ± 0.6 µM | 125 ± 3.5% | 147 ± 12% | 98.9 ± 2.9% | 216 ± 13.7% | 125 ± 9.7% | 132 ± 12.7% | 33.9 ± 0.4 µM | 15.9 ± 2 µM | 33.8 ± 1.4 µM | 17.1 ± 0.4 µM | 45.6 ± 0.9 µM | 20.9 ± 1.7 µM (≈ 6.51 µg/mL) | 18.3 ± 0.4 µM (≈ 5.7 µg/mL) | 0.56 Trolox equivalent per μM | 0.54 curcumin equivalent per μM | change of intracellular ROS in words (HT‐29 [2]): higher ROS signal; change of intracellular ROS in words (HepG2 [6]): significantly increased ROS production; change of intracellular ROS in words (CHO‐K1): significantly increased ROS; antioxidant activity in words, FRAP [14]: comparable to ascorbic acid |
| COc1cc(/C=C/c2cc(/C=C/c3ccncc3)[nH]n2)ccc1O [4 b, 2‐Methoxy‐4‐{(E)‐2‐[5‐((E)‐2‐(pyridin‐4‐yl)vinyl)‐1H‐pyrazol‐3‐yl]vinyl}phenol] | 47.4 ± 0.2 µM | 111 ± 16.2% | 114 ± 12.3% | 54.6 ± 0.3 µM | 56.7 ± 0.5 µM | 106 ± 4.6% | 94.3 ± 6.7% | 135 ± 14.1% | 123 ± 11.4% | 86.9 ± 1.6% | 80.6 ± 6.8% | 49 ± 0.7 µM | 46.5 ± 0.5 µM | 51.8 ± 0.3 µM | 39.3 ± 1.2 µM | 35.7 ± 0.1 µM | 16.8 ± 1.6 µM (≈ 5.37 µg/mL) | 12.8 ± 1.4 µM (≈ 4.09 µg/mL) | 0.43 Trolox equivalent per μM | 0.42 curcumin equivalent per μM | change of intracellular ROS in words (HepG2 [6]): significantly increased ROS production; change of intracellular ROS in words (CHO‐K1): significantly increased ROS; change of intracellular ROS in words (EA.hy926 [7]): decreased intracellular ROS |
| O=C(/C=C(O)/C=C/c1ccc2ccccc2n1)/C=C/c1c[nH]c2ccccc12 [3 k, (1E,4Z,6E)‐5‐Hydroxy‐1‐(1H‐indol‐3‐yl)‐7‐(quinolin‐2‐yl)hepta‐1,4,6‐trien‐3‐one] | 43.8 ± 0.9 µM | 112 ± 10.8% | 116 ± 7.1% | 54.1 ± 1 µM | 56.2 ± 1.6 µM | 162 ± 21.7% | 168 ± 28.1% | 156 ± 13% | 197 ± 24.6% | 120 ± 9.2% | 126 ± 5.6% | 42 ± 2 µM | 47.5 ± 0.2 µM | 53.2 ± 1.3 µM | 44.7 ± 2.1 µM | 38.3 ± 1.7 µM | 8.1 ± 0.1 µM (≈ 2.97 µg/mL) | 9.6 ± 0.8 µM (≈ 3.52 µg/mL) | 0.20 Trolox equivalent per μM | 0.19 curcumin equivalent per μM | – |
| COc1cc(/C=C/c2cc(/C=C/c3cccnc3)[nH]n2)ccc1O [4 a, 2‐Methoxy‐4‐{(E)‐2‐[5‐((E)‐2‐(pyridin‐3‐yl)vinyl)‐1H‐pyrazol‐3‐yl]vinyl}phenol] | 24 ± 1.6 µM | 61.3 ± 6.9% | 84.8 ± 3.8% | > 75 µM | 11.2 ± 0.1 µM | 79.1 ± 8.8% | 86.7 ± 2% | 88.4 ± 6.3% | 83.1 ± 5.5% | – | 97.3 ± 7.3% | > 75 µM | 18.7 ± 1.2 µM | 60.7 ± 0.7 µM | 53.7 ± 6.1 µM | 18.5 ± 1.3 µM | 8.8 ± 0.4 µM (≈ 2.81 µg/mL) | 7.7 ± 0.7 µM (≈ 2.46 µg/mL) | 0.57 Trolox equivalent per μM | 0.55 curcumin equivalent per μM | change of intracellular ROS in words (HT‐29 [2]): significantly decreased ROS signal; change of intracellular ROS in words (Caco‐2 [5]): significantly decreased ROS production; antioxidant activity in words, FRAP [14]: comparable to ascorbic acid |
